Assay results reported in ChEMBL document CHEMBL2040729, “Lead optimization of 17β-HSD1 inhibitors of the (hydroxyphenyl)naphthol sulfonamide type for the treatment of endometriosis” (J Med Chem, 2012).
Calls of active or inactive are those of the source. No cut-off for these calls is given here.

Columns and labels:
[1] = biological target: T1, 17-beta-hydroxysteroid dehydrogenase type 1 (Homo sapiens) (UniProt P14061); assay: Inhibition of human placenta cytosolic 17betaHSD1 using [3H]E1 as substrate at 10 nM after 10 mins by radioflow detection assay
T1 sequence (whole entry): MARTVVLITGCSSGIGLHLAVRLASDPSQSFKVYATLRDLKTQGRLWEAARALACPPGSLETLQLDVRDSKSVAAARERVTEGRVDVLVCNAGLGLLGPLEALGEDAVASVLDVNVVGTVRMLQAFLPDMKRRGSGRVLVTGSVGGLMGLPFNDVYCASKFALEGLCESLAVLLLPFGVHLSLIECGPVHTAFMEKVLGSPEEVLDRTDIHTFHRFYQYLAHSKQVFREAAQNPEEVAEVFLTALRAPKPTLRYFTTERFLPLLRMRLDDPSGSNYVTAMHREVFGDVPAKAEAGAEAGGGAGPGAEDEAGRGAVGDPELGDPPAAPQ

[2] = biological target: T2, 17-beta-hydroxysteroid dehydrogenase type 1 (Homo sapiens, UniProt P14061); assay: Inhibition of human placenta cytosolic 17betaHSD1 using [3H]E1 as substrate after 10 mins by radioflow detection assay
T2 sequence (P14061 whole entry): T1 sequence (whole entry)
Procedure, shortened: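 Cytosolic 17β-HSD1 from fresh human placenta, obtained by ammonium sulfate precipitation. Incubated at 37 °C in 50 mM phosphate buffer with 20% glycerol and EDTA, with NADH 500 μM and compound (DMSO 1% final). Started with unlabeled + [3H]-E1 (500 nM final), stopped after 10 min with HgCl2, ether-extracted. E1/E2 quantified by radioflow HPLC as % conversion. At least three independent experiments.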

[3] = biological target: T3, 17-beta-hydroxysteroid dehydrogenase type 2 (Homo sapiens, UniProt P37059); assay: Inhibition of human placenta microsomal 17betaHSD2 using [3H]E2 as substrate after 20 mins by radioflow detection assay
T3 sequence (P37059 whole entry): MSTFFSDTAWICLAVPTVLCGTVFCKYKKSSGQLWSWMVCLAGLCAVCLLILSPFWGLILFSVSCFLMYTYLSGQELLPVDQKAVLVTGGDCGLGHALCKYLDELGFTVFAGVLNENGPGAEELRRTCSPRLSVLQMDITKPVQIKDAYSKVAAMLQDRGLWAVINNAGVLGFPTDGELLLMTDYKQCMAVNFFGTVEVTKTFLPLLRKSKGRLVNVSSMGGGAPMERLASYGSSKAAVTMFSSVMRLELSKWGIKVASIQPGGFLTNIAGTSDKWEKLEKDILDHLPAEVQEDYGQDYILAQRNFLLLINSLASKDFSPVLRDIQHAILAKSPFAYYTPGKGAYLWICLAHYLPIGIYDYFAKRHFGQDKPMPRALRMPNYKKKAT
Procedure, shortened: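 Microsomal (pellet) fraction of fresh human placenta incubated with NAD+ 1500 μM, compound, and unlabeled + [3H]-E2 (500 nM final) for 20 min at 37 °C. Stopped with 1 mM HgCl2, ether-extracted. Steroids separated by HPLC with radioflow detection, conversion computed. Mean of three determinations.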

[4] = species on record: Callithrix jacchus; assay: Inhibition of mormoset placenta cytosolic 17betaHSD1 using [3H]E1 as substrate at 50 nM after 10 mins by radioflow detection assay
[5] = species on record: Callithrix jacchus; assay: Inhibition of mormoset placenta microsomal 17betaHSD2 using [3H]E2 as substrate at 50 nM after 20 mins by radioflow detection assay
[6] = biological target: T4, Estrogen receptor (Homo sapiens) (UniProt P03372); assay: Relative binding affinity to human recombinant ERalpha receptor using [3H]E2 as substrate after 1 hr by liquid scintillation counting relative to E2
T4 sequence (whole entry): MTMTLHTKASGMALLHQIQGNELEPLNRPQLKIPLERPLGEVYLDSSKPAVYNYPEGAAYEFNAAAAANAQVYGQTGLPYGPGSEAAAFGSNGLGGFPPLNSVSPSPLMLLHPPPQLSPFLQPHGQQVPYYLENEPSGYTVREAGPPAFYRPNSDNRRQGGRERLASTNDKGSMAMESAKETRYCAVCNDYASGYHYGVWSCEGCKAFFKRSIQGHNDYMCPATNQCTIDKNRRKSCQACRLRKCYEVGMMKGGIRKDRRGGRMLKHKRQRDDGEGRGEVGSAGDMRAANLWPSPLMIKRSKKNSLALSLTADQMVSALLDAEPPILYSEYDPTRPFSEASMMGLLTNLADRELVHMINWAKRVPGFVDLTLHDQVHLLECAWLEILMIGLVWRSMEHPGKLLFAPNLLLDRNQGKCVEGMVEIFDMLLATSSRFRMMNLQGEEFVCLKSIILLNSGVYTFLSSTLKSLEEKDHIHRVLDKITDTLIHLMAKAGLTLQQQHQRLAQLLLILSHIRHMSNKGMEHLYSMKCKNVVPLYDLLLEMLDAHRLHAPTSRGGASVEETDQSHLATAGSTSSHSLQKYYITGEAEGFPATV
Procedure, shortened: (§1)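 Recombinant human ERα or ERβ (0.25 pmol) incubated 1 h at rt with [3H]-E2 (10 nM) and compound in DMSO (5% final). Nonspecific binding defined with diethylstilbestrol 10 μM. Bound complex captured on hydroxyapatite, washed, resuspended in ethanol, counted by liquid scintillation. Concentrations displacing 50% of bound label compared with E2, which is set at 100%.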

[7] = biological target: Estrogen receptor beta (Homo sapiens) (UniProt Q92731); assay: Relative binding affinity to human recombinant ERbeta receptor using [3H]E2 as substrate after 1 hr by liquid scintillation counting relative to E2; procedure, shortened: as §1
Estrogen receptor beta (Homo sapiens), sequence (Q92731 whole entry): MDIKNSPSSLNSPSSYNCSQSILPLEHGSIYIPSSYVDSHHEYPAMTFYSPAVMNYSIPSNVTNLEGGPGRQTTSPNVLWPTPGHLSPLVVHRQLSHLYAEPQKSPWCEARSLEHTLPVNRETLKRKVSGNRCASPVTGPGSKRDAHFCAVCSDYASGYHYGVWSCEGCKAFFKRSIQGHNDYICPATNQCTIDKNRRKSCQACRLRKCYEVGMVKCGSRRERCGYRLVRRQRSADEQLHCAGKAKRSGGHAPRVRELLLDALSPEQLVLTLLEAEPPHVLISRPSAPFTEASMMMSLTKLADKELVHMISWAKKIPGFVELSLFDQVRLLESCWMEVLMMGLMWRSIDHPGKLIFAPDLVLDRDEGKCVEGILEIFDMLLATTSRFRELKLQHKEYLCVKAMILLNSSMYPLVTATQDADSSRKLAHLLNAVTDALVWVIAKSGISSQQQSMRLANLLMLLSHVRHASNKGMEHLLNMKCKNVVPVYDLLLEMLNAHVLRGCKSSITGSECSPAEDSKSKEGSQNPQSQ

[8] = biological target: T5, 17-beta-hydroxysteroid dehydrogenase type 1 (Mus musculus) (UniProt P51656); assay: Inhibition of mouse liver cytosolic 17betaHSD1 using [3H]E1 as substrate
T5 sequence (whole entry): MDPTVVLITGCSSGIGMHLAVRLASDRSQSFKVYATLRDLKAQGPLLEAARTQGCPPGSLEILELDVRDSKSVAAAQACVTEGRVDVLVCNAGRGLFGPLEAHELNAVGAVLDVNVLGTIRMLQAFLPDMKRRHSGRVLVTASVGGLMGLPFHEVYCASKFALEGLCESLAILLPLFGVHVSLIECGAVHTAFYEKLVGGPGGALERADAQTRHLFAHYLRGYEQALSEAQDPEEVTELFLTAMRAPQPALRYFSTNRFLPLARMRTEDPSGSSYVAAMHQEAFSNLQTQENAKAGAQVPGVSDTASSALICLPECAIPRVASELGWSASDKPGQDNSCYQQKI

[9] = biological target: T2, 17-beta-hydroxysteroid dehydrogenase type 1; assay: Inhibition of 17betaHSD1 in human T47D cells using [3H]E1 as substrate incubated for 30 mins prior to substrate addition measured after 30 mins by radioflow detection assay; assay type: cell-based
Procedure, shortened: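 T47D cells kept in RPMI 1640 with 10% FCS, glutamine, insulin-zinc, pyruvate, antibiotics. Seeded at 5 × 10^5 cells/well in DMEM with FCS, switched to serum-free DMEM after 24 h. Compound added in DMSO (1% final), 30 min preincubation at 37 °C, 5% CO2. Then unlabeled + [3H]-E1 (50 nM final) for 30 min. Steroids extracted into diethylether. Mean of three determinations.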

[10] = biological target: T6, Estradiol 17-beta-dehydrogenase 2 (Mus musculus) (UniProt P51658); assay: Inhibition of mouse liver microsomal 17betaHSD2 using [3H]E2 as substrate
T6 sequence (whole entry): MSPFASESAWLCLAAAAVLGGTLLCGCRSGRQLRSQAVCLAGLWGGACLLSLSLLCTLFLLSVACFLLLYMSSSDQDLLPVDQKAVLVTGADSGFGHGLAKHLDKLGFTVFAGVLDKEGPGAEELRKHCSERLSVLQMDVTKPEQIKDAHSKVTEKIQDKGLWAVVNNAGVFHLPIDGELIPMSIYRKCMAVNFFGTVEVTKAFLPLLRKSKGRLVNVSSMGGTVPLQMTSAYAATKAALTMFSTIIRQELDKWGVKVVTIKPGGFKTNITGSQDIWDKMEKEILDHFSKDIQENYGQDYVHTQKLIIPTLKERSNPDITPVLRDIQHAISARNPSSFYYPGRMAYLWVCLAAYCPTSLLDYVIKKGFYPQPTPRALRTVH

| inhibition [1] [%] | IC50 [2] [nM] | IC50 [3] [nM] | inhibition [4] [%] | inhibition [5] [%] | RBA [6] [%] | RBA [7] [%] | inhibition [8] | IC50 [9] [nM] | inhibition [10] | Structure (SMILES) |
| --- | --- | --- | --- | --- | --- | --- | --- | --- | --- | --- |
| > 30 | 32 | 1210 | 17 | 32 | < 0.1 | < 0.1 | inactive | 246 | Active | O=S(=O)(CC(F)(F)F)Nc1cccc(-c2c(O)ccc3cc(-c4cccc(O)c4)ccc23)c1 |
|  | 14 | 999 | 20 | < 10 | < 0.1 | < 0.1 | inactive | 701 | Active | O=S(=O)(Nc1cccc(-c2c(O)ccc3cc(-c4cccc(O)c4)ccc23)c1)c1cccc(O)c1 |
| > 30 | 15 | 403 | 19 | < 10 | < 0.1 | < 0.1 | inactive | 196 | Active | O=S(=O)(Nc1cccc(-c2c(O)ccc3cc(-c4cccc(O)c4)ccc23)c1)c1ccccc1 |
| > 30 | 14 | 439 | 43 | 35 | < 0.1 | < 0.1 | inactive | 157 | Active | N#Cc1ccccc1S(=O)(=O)Nc1cccc(-c2c(O)ccc3cc(-c4cccc(O)c4)ccc23)c1 |
